ChEMBL document CHEMBL2429791, “Preparation of asymmetric urea derivatives that target prostate-specific membrane antigen for SPECT imaging” (J Med Chem, 2013)

Columns and labels:
Format in all cases: ADME, organism-based
Kidney [1] = test: Drug excretion in C.B.-17/Icr […] Jcl mouse kidney xenografted with human LNCAP and PC3 cells at 25.9 MBq, iv; conditions: in vivo
Nucleic Acid [2] = test: Ratio of drug level in human PC3 cells xenografted in C.B.-17/Icr +/+ Jcl mouse to muscle of C.B.-17/Icr +/+ Jcl mouse xenografted with human LNCAP and PC3 cells at 25.9 MBq, iv after 6 hrs; conditions: in vivo
How it was run: (§1)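 Mice (22–24 g) carried PC-3 (right shoulder) and LNCaP (left shoulder) tumors, raised by injecting 1–5 × 10⁶ cells in 1:1 PBS/Matrigel and used at about 5–10 mm diameter. [¹²⁵I]-tracer was given via the tail vein, n=4 per time point, and mice were decapitated at 2 min, 30 min, 1, 3 or 6 h. Tissues were weighed and γ-counted as %ID/g. Tumor/blood and tumor/muscle ratios were taken from %ID/g, mean ± SD.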

Nucleic Acid [3] = test: Ratio of drug level in human LNCAP cells to human PC3 cells xenografted in C.B.-17/Icr […] Jcl mouse at 25.9 MBq, iv after 6 hrs; conditions: in vivo
Muscle tissue [4] = test: Biodistribution in muscle of C.B.-17/Icr +/+ Jcl mouse xenografted with human LNCAP and PC3 cells at 25.9 MBq, iv after 6 hrs; conditions: in vivo
How it was run: (§2)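 Radioiodinated (¹²⁵I) tracer given by tail-vein injection to mice bearing LNCaP (left shoulder) and PC-3 (right shoulder) xenografts, 22–24 g, grown to about 5–10 mm. Groups of n=4 were decapitated at 2 min, 30 min, 1 h, 3 h or 6 h. Tissues were weighed and counted, and uptake was expressed as %ID/g (mean ± SD).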

Lung [5] = test: Biodistribution in lung of C.B.-17/Icr +/+ Jcl mouse xenografted with human LNCAP and PC3 cells at 25.9 MBq, iv after 6 hrs; conditions: in vivo; how it was run: as §2
Intestine [6] = test: Biodistribution in intestine of C.B.-17/Icr […] Jcl mouse xenografted with human LNCAP and PC3 cells at 25.9 MBq, iv after 6 hrs; conditions: in vivo
How it was run: (§3)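 ¹²⁵I-labelled tracer given iv by tail vein to mice (22–24 g) bearing LNCaP (left shoulder) and PC-3 (right shoulder) xenografts of about 5–10 mm, grown from 1–5 × 10⁶ cells in 1:1 Matrigel. n=4 per time point; decapitated at 2 min, 30 min, 1, 3, 6 h. Tissues weighed and counted; uptake as %ID/g, mean ± SD.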

[7] = Ratio of drug level in human LNCAP cells xenografted in C.B.-17/Icr +/+ Jcl mouse to blood of C.B.-17/Icr +/+ Jcl mouse xenografted with human LNCAP and PC3 cells at 25.9 MBq, iv after 3 hrs; conditions: LNCAP tumour xenograft relative to blood
How it was run: (§4)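 Tumor-to-blood and tumor-to-muscle ratios were calculated from %ID/g values in ¹²⁵I-tracer biodistribution in LNCaP/PC-3 xenografted mice. Tail-vein dosing, n=4 per time point, sacrifice at 2 min, 30 min, 1, 3 or 6 h.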

Nucleic Acid [8] = test: Ratio of drug level in human LNCAP cells to human PC3 cells xenografted in C.B.-17/Icr […] Jcl mouse at 25.9 MBq, iv after 3 hrs; conditions: in vivo
Lung [9] = test: Biodistribution in lung of C.B.-17/Icr +/+ Jcl mouse xenografted with human LNCAP and PC3 cells at 25.9 MBq, iv after 3 hrs; conditions: in vivo; how it was run: as §2
Heart = test: Biodistribution in heart of C.B.-17/Icr +/+ Jcl mouse xenografted with human LNCAP and PC3 cells at 25.9 MBq, iv after 3 hrs; conditions: in vivo; how it was run: as §3
Intestine [10] = test: Biodistribution in intestine of C.B.-17/Icr +/+ Jcl mouse xenografted with human LNCAP and PC3 cells at 25.9 MBq, iv after 3 hrs; conditions: in vivo; how it was run: as §3
Stomach = test: Biodistribution in stomach of C.B.-17/Icr +/+ Jcl mouse xenografted with human LNCAP and PC3 cells at 25.9 MBq, iv after 3 hrs; conditions: in vivo; how it was run: as §2
Muscle tissue [11] = test: Biodistribution in muscle of C.B.-17/Icr +/+ Jcl mouse xenografted with human LNCAP and PC3 cells at 25.9 MBq, iv after 1 hr; conditions: in vivo; how it was run: as §2
Spleen [12] = test: Biodistribution in spleen of C.B.-17/Icr +/+ Jcl mouse xenografted with human LNCAP and PC3 cells at 25.9 MBq, iv after 1 hr; conditions: in vivo; how it was run: as §2
Liver = test: Biodistribution in liver of C.B.-17/Icr […] Jcl mouse xenografted with human LNCAP and PC3 cells at 25.9 MBq, iv after 1 hr; conditions: in vivo; how it was run: as §3
Nucleic Acid [13] = test: Ratio of drug level in human LNCAP cells to human PC3 cells xenografted in C.B.-17/Icr […] Jcl mouse at 25.9 MBq, iv after 30 mins; conditions: in vivo, 0.5 h
Spleen [14] = test: Biodistribution in spleen of C.B.-17/Icr scid/scid Jcl mouse xenografted with human LNCAP and PC3 cells at 25.9 MBq, iv after 30 mins in presence of 2-PMPA; conditions: in vivo, 0.5 h
How it was run: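 Blocking study: the ¹²⁵I tracer was coinjected via the tail vein with 2-PMPA (50 mg/kg) into LNCaP/PC-3 tumor-bearing mice, 22–24 g. Mice were decapitated 30 min after injection. Tissues were weighed and counted, giving %ID/g.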

LNCaP = test: Biodistribution in LNCAP cells in C.B.-17/Icr +/+ Jcl mouse xenografted with human LNCAP and PC3 cells at 25.9 MBq, iv after 30 mins; conditions: in vivo, 0.5 h; how it was run: as §3
Lung [15] = test: Biodistribution in lung of C.B.-17/Icr +/+ Jcl mouse xenografted with human LNCAP and PC3 cells at 25.9 MBq, iv after 30 mins; conditions: in vivo, 0.5 h; how it was run: as §2
Kidney [16] = test: Biodistribution in kidney of C.B.-17/Icr +/+ Jcl mouse xenografted with human LNCAP and PC3 cells at 25.9 MBq, iv after 30 mins; conditions: in vivo, 0.5 h; how it was run: as §3
Nucleic Acid [17] = test: Ratio of drug level in human LNCAP cells xenografted in C.B.-17/Icr +/+ Jcl mouse to muscle of C.B.-17/Icr +/+ Jcl mouse xenografted with human LNCAP and PC3 cells at 25.9 MBq, iv after 2 mins; conditions: in vivo; how it was run: as §4
[18] = Ratio of drug level in human PC3 cells xenografted in C.B.-17/Icr +/+ Jcl mouse to blood of C.B.-17/Icr +/+ Jcl mouse xenografted with human LNCAP and PC3 cells at 25.9 MBq, iv after 2 mins; conditions: PC3 tumour xenograft relative to blood; how it was run: as §1
[19] = Ratio of drug level in human LNCAP cells xenografted in C.B.-17/Icr +/+ Jcl mouse to blood of C.B.-17/Icr +/+ Jcl mouse xenografted with human LNCAP and PC3 cells at 25.9 MBq, iv after 2 mins; conditions: LNCAP tumour xenograft relative to blood; how it was run: as §4
Thyroid gland = test: Biodistribution in thyroid of C.B.-17/Icr +/+ Jcl mouse xenografted with human LNCAP and PC3 cells at 25.9 MBq, iv after 2 mins; conditions: in vivo; how it was run: as §2
Spleen [20] = test: Biodistribution in spleen of C.B.-17/Icr +/+ Jcl mouse xenografted with human LNCAP and PC3 cells at 25.9 MBq, iv after 2 mins; conditions: in vivo; how it was run: as §2
Kidney [21] = test: Biodistribution in kidney of C.B.-17/Icr […] Jcl mouse xenografted with human LNCAP and PC3 cells at 25.9 MBq, iv after 2 mins; conditions: in vivo; how it was run: as §3

**Q.** Which Drug excretion (Kidney [1]) does the source give for `O=C(O)CC[C@H](NC(=O)N[C@@H](CSC1CC(=O)N(CCCC[C@H](NC(=O)CNC(=O)c2cccc([125I])c2)C(=O)O)C1=O)C(=O)O)C(=O)O` (stereo partly specified) here?
**A.** Active

**Q.** What about the Ratio (Nucleic Acid [2]) of the same compound?
**A.** 2.1

**Q.** What about the Ratio (Nucleic Acid [3]) of the same compound?
**A.** 36.8

**Q.** And the Drug uptake (Muscle tissue [4])?
**A.** 0.1 % ID/g

**Q.** What about the Drug uptake (Lung [5]) of the same compound?
**A.** 0.9 % ID/g

**Q.** What about the Drug uptake (Intestine [6]) of the same compound?
**A.** 5.3 % ID/g

**Q.** And the Kp at 3 h [7]?
**A.** 13.8

**Q.** What about the Ratio (Nucleic Acid [8]) of the same compound?
**A.** 33.9

**Q.** What about the Drug uptake (Lung [9]) of the same compound?
**A.** 1.2 % ID/g

**Q.** And the Drug uptake (Heart)?
**A.** 0.7 % ID/g

**Q.** What about the Drug uptake (Intestine [10]) of the same compound?
**A.** 5.8 % ID/g

**Q.** What about the Drug uptake (Stomach) of the same compound?
**A.** 1 %ID

**Q.** What about the Drug uptake (Muscle tissue [11]) of the same compound?
**A.** 0.5 % ID/g

**Q.** And the Drug uptake (Spleen [12])?
**A.** 36.5 % ID/g

**Q.** What about the Drug uptake (Liver) of the same compound?
**A.** 13.9 % ID/g

**Q.** And the Ratio (Nucleic Acid [13])?
**A.** 10.1

**Q.** And the Drug uptake (Spleen [14])?
**A.** Not Active

**Q.** And the Drug uptake (LNCaP)?
**A.** 9.5 % ID/g

**Q.** What about the Drug uptake (Lung [15]) of the same compound?
**A.** 2.9 % ID/g

**Q.** What about the Drug uptake (Kidney [16]) of the same compound?
**A.** 88.8 % ID/g

**Q.** What about the Ratio (Nucleic Acid [17]) of the same compound?
**A.** 2.9

**Q.** And the Kp at 2 min [18]?
**A.** 0.4

**Q.** What about the Kp at 2 min [19] of the same compound?
**A.** 0.6

**Q.** And the Drug uptake (Thyroid gland)?
**A.** 0.02 %ID

**Q.** What about the Drug uptake (Spleen [20]) of the same compound?
**A.** 12.5 % ID/g

**Q.** And the Drug uptake (Kidney [21])?
**A.** 68.1 % ID/g
